Measurements from ChEMBL document CHEMBL3102784, “Salicylanilide diethyl phosphates: synthesis, antimicrobial activity and cytotoxicity” (Bioorg Med Chem, 2014).
In brackets after ≈: the same amount, converted by molar mass. Activity calls are given as the source filed them. The rule behind the calls is not given here.

Experiments:
Mycobacterium avium [1] = test: Antimycobacterial activity against isoniazid, rifampicin, ethambutol and ofloxacin-resistant Mycobacterium avium My 330/88 after 21 days; format: functional; details: My 330/88, 504 h
How it was run: (§1)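 Micromethod MIC in Šula's semisynthetic medium at 37 °C. Compounds added in DMSO at 1000 down to 0.032 µmol/L. Isoniazid standard in sterile water at 0.5–250 µmol/L. Inocula: H37Rv 10^3, M. avium 10^5, M. kansasii 10^4. Read at 14 and 21 d, plus 7 d for M. kansasii.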

Mycobacterium avium [2] = test: Antimycobacterial activity against isoniazid, rifampicin, ethambutol and ofloxacin-resistant Mycobacterium avium My 330/88 after 14 days; format: functional; details: My 330/88, 336 h; how it was run: as §1
[3] = system: Mycobacterium tuberculosis; test: Antimycobacterial activity against Mycobacterium tuberculosis H37Rv My 331/88 after 21 days; format: functional; details: H37Rv My 331/88, 504 h; how it was run: as §1
[4] = system: Mycobacterium tuberculosis; test: Antimycobacterial activity against Mycobacterium tuberculosis H37Rv My 331/88 after 14 days; format: functional; details: H37Rv My 331/88, 336 h; how it was run: as §1
[5] = system: Trichophyton mentagrophytes; test: Antifungal activity against Trichophyton mentagrophytes 445 after 120 hrs by broth microdilution method; format: functional; details: Trichophyton mentagrophytes, 445, 120 h
How it was run: (§2)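 Filamentous dermatophyte tested by broth microdilution in RPMI 1640 with glutamine, fluconazole as reference. Value expressed as IC50 relative to growth control. Read at 72 and 120 h.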

[6] = system: Trichophyton mentagrophytes; test: Antifungal activity against Trichophyton mentagrophytes 445 after 72 hrs by broth microdilution method; format: functional; details: Trichophyton mentagrophytes, 445, 72 h; how it was run: as §2
Lichtheimia corymbifera [7] = test: Antifungal activity against Absidia corymbifera 272 after 48 hrs by broth microdilution method; format: functional; details: Lichtheimia corymbifera, 272, 48 h
How it was run: (§3)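 Broth microdilution in RPMI 1640 with glutamine, fluconazole as reference. For yeasts, MIC is ≥80% growth reduction (IC80) versus control. For filamentous fungi, the value is expressed as IC50. Readings at 24 and 48 h.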

Lichtheimia corymbifera [8] = test: Antifungal activity against Absidia corymbifera 272 after 24 hrs by broth microdilution method; format: functional; details: Lichtheimia corymbifera, 272, 24 h; how it was run: as §3
Aspergillus fumigatus [9] = test: Antifungal activity against Aspergillus fumigatus 231 after 48 hrs by broth microdilution method; format: functional; details: Aspergillus fumigatus, 231, 48 h; how it was run: as §3
Aspergillus fumigatus [10] = test: Antifungal activity against Aspergillus fumigatus 231 after 24 hrs by broth microdilution method; format: functional; details: Aspergillus fumigatus, 231, 24 h; how it was run: as §3
Trichosporon asahii [11] = test: Antifungal activity against Trichosporon asahii 1188 after 48 hrs by broth microdilution method; format: functional; details: Trichosporon asahii, 1188, 48 h; how it was run: as §3
Trichosporon asahii [12] = test: Antifungal activity against Trichosporon asahii 1188 after 24 hrs by broth microdilution method; format: functional; details: Trichosporon asahii, 1188, 24 h; how it was run: as §3
Pichia kudriavzevii [13] = test: Antifungal activity against Candida krusei E28 after 48 hrs by broth microdilution method; format: functional; details: E28, 48 h; how it was run: as §3
Pichia kudriavzevii [14] = test: Antifungal activity against Candida krusei E28 after 24 hrs by broth microdilution method; format: functional; details: E28, 24 h; how it was run: as §3
Candida albicans [15] = test: Antifungal activity against Candida albicans ATCC 44859 after 48 hrs by broth microdilution method; format: functional; details: ATCC 44859, 48 h; how it was run: as §3
Candida albicans [16] = test: Antifungal activity against Candida albicans ATCC 44859 after 24 hrs by broth microdilution method; format: functional; details: ATCC 44859, 24 h; how it was run: as §3
Nakaseomyces glabratus = test: Antifungal activity against Candida glabrata 20/I at 500 micromol/L after 24 to 48 hrs by broth microdilution method; format: functional, organism-based; how it was run: as §3
Candida tropicalis = test: Antifungal activity against Candida tropicalis 156 at 500 micromol/L after 24 to 48 hrs by broth microdilution method; format: functional, organism-based; how it was run: as §3
Pseudomonas aeruginosa = test: Antibacterial activity against Pseudomonas aeruginosa CCM 1961 at 500 micromol/L after 24 to 48 hrs by broth microdilution method; format: functional, organism-based
How it was run: (§4)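 Broth microdilution in Mueller–Hinton broth, compounds dissolved in DMSO, tested over a dilution series from 500 downward. MIC taken as ≥95% growth reduction (IC95) versus drug-free control. Benzylpenicillin comparator. Readings at 24 and 48 h.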

Klebsiella pneumoniae [17] = test: Antibacterial activity against ESBL-positive Klebsiella pneumoniae J 14368/08 at 500 micromol/L after 24 to 48 hrs by broth microdilution method; format: functional, organism-based; how it was run: as §4
Klebsiella pneumoniae [18] = test: Antibacterial activity against Klebsiella pneumoniae D 11750/08 at 500 micromol/L after 24 to 48 hrs by broth microdilution method; format: functional, organism-based; how it was run: as §4
Escherichia coli = test: Antibacterial activity against Escherichia coli CCM 4517 at 500 micromol/L after 24 to 48 hrs by broth microdilution method; format: functional, organism-based; how it was run: as §4
Enterococcus sp. = test: Antibacterial activity against Enterococcus sp. J 14365/08 at 500 micromol/L after 24 to 48 hrs by broth microdilution method; format: functional, organism-based; how it was run: as §4
[19] = system: Staphylococcus epidermidis; test: Antibacterial activity against Staphylococcus epidermidis H 6966/08 after 48 hrs by broth microdilution method; format: functional; details: H 6966/08, 48 h; how it was run: as §4
[20] = system: Staphylococcus epidermidis; test: Antibacterial activity against Staphylococcus epidermidis H 6966/08 after 24 hrs by broth microdilution method; format: functional; details: H 6966/08, 24 h; how it was run: as §4
Staphylococcus aureus [21] = test: Antibacterial activity against methicillin-resistant Staphylococcus aureus H 5996/08 after 48 hrs by broth microdilution method; format: functional; details: H 5996/08, 48 h; how it was run: as §4
Staphylococcus aureus [22] = test: Antibacterial activity against methicillin-resistant Staphylococcus aureus H 5996/08 after 24 hrs by broth microdilution method; format: functional; details: H 5996/08, 24 h; how it was run: as §4
Staphylococcus aureus [23] = test: Antibacterial activity against Staphylococcus aureus CCM 4516/08 after 48 hrs by broth microdilution method; format: functional; details: CCM 4516/08, 48 h; how it was run: as §4
Staphylococcus aureus [24] = test: Antibacterial activity against Staphylococcus aureus CCM 4516/08 after 24 hrs by broth microdilution method; format: functional; details: CCM 4516/08, 24 h; how it was run: as §4
Mycobacterium kansasii [25] = test: Antimycobacterial activity against Mycobacterium kansasii 6509/96 after 21 days; format: functional; details: 6509/96, 504 h; how it was run: as §1
Mycobacterium kansasii [26] = test: Antimycobacterial activity against Mycobacterium kansasii 6509/96 after 14 days; format: functional; details: 6509/96, 336 h; how it was run: as §1
Mycobacterium kansasii [27] = test: Antimycobacterial activity against Mycobacterium kansasii 6509/96 after 7 days; format: functional; details: 6509/96, 168 h; how it was run: as §1
Mycobacterium kansasii [28] = test: Antimycobacterial activity against Mycobacterium kansasii My 235/80 after 21 days; format: functional; details: My 235/80, 504 h; how it was run: as §1
Mycobacterium kansasii [29] = test: Antimycobacterial activity against Mycobacterium kansasii My 235/80 after 14 days; format: functional; details: My 235/80, 336 h; how it was run: as §1
HepG2 = test: Cytotoxicity against human HepG2 cells after 24 hrs by CellTiter assay; format: cell-based; details: HepG2, 24 h
How it was run: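 HepG2 cells (passage 27–33) in MEM with 10% FBS, L-glutamine and NEAA, seeded at 1×10^4 per well. Treated next day with compounds at 0.1–100 µM (or 0.1–25 µmol/L), triplicates, <1% DMSO, for 24 h at 37 °C, 5% CO2. MTS reagent added for 2 h, absorbance read at 490 nm. IC50 taken against untreated (100%) and 10% DMSO (0%) controls.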

Mycobacterium kansasii [30] = test: Antimycobacterial activity against Mycobacterium kansasii My 235/80 after 7 days; format: functional; details: My 235/80, 168 h; how it was run: as §1

SMILES	MIC (Mycobacterium avium [1]) [µM]	MIC (Mycobacterium avium [2]) [µM]	MIC [3] [µM]	MIC [4] [µM]	MIC50 [5] [µM]	MIC50 [6] [µM]	MIC50 (Lichtheimia corymbifera [7]) [µM]	MIC50 (Lichtheimia corymbifera [8]) [µM]	MIC50 (Aspergillus fumigatus [9]) [µM]	MIC50 (Aspergillus fumigatus [10]) [µM]	MIC80 (Trichosporon asahii [11]) [µM]	MIC80 (Trichosporon asahii [12]) [µM]	MIC80 (Pichia kudriavzevii [13]) [µM]	MIC80 (Pichia kudriavzevii [14]) [µM]	MIC80 (Candida albicans [15]) [µM]	MIC80 (Candida albicans [16]) [µM]	Activity (Nakaseomyces glabratus)	Activity (Candida tropicalis)	Activity (Pseudomonas aeruginosa)	Activity (Klebsiella pneumoniae [17])	other results
CCOP(=O)(OCC)Oc1cc(Cl)ccc1C(=O)Nc1cccc(F)c1	16 (≈ 6.43 µg/mL)	16 (≈ 6.43 µg/mL)	8 (≈ 3.21 µg/mL)	8 (≈ 3.21 µg/mL)	500 (≈ 201 µg/mL)	500 (≈ 201 µg/mL)	> 500	> 500	> 500	> 500	> 500	> 500	> 500	> 500	> 500	> 500	inactive	inactive	inactive	inactive	Activity (Klebsiella pneumoniae [18]): inactive; Activity (Escherichia coli): inactive; Activity (Enterococcus sp.): inactive; MIC95 [19]: 250 µM (≈ 100 µg/mL); MIC95 [20]: 250 µM (≈ 100 µg/mL); MIC95 (Staphylococcus aureus [21]): 250 µM (≈ 100 µg/mL); MIC95 (Staphylococcus aureus [22]): 250 µM (≈ 100 µg/mL); MIC95 (Staphylococcus aureus [23]): 250 µM (≈ 100 µg/mL); MIC95 (Staphylococcus aureus [24]): 125 µM (≈ 50.2 µg/mL); MIC (Mycobacterium kansasii [25]): 16 µM (≈ 6.43 µg/mL); MIC (Mycobacterium kansasii [26]): 16 µM (≈ 6.43 µg/mL); MIC (Mycobacterium kansasii [27]): 8 µM (≈ 3.21 µg/mL); MIC (Mycobacterium kansasii [28]): 16 µM (≈ 6.43 µg/mL); MIC (Mycobacterium kansasii [29]): 16 µM (≈ 6.43 µg/mL); IC50 (HepG2): 11.2 µM; MIC (Mycobacterium kansasii [30]): 8 µM (≈ 3.21 µg/mL)
CCOP(=O)(OCC)Oc1ccc(Br)cc1C(=O)Nc1ccc(Cl)cc1	8 (≈ 3.7 µg/mL)	8 (≈ 3.7 µg/mL)	4 (≈ 1.85 µg/mL)	2 (≈ 0.925 µg/mL)	> 500	> 500	> 500	> 500	> 500	> 500	> 500	> 500	> 500	> 500	> 500	> 500	inactive	inactive	inactive	inactive	Activity (Klebsiella pneumoniae [18]): inactive; Activity (Escherichia coli): inactive; Activity (Enterococcus sp.): inactive; MIC95 [19]: > 500 µM; MIC95 [20]: 500 µM (≈ 231 µg/mL); MIC95 (Staphylococcus aureus [21]): > 500 µM; MIC95 (Staphylococcus aureus [22]): 500 µM (≈ 231 µg/mL); MIC95 (Staphylococcus aureus [23]): > 500 µM; MIC95 (Staphylococcus aureus [24]): 500 µM (≈ 231 µg/mL); MIC (Mycobacterium kansasii [25]): 4 µM (≈ 1.85 µg/mL); MIC (Mycobacterium kansasii [26]): 4 µM (≈ 1.85 µg/mL); MIC (Mycobacterium kansasii [27]): 4 µM (≈ 1.85 µg/mL); MIC (Mycobacterium kansasii [28]): 8 µM (≈ 3.7 µg/mL); MIC (Mycobacterium kansasii [29]): 4 µM (≈ 1.85 µg/mL); IC50 (HepG2): 6.81 µM; MIC (Mycobacterium kansasii [30]): 4 µM (≈ 1.85 µg/mL)
